Test results as given in ChEMBL document CHEMBL3593164, “Rational Design and Synthesis of Thioridazine Analogues as Enhancers of the Antituberculosis Therapy” (J Med Chem, 2015).

Key:
[1] = tested on: Mycobacterium tuberculosis; assay: Inhibition of multidrug resistance efflux pump in Mycobacterium tuberculosis H37Rv assessed as amikacin MIC at 256 ug/ml after 7 days by two-dimensional broth microdilution checkerboard assay; details: 168 h
In short: (§1)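 M. tuberculosis H37Rv two-dimensional broth microdilution checkerboard. MICs of INH, RIF, AMK, OFX or EtBr were determined without and with graded sub-inhibitory compound concentrations, starting at ½ MIC. Where MIC was undeterminable, the highest concentration still permitting growth was taken as ½ MIC. FIC = MIC of antibacterial in combination / MIC alone. FIC ≤0.25 was scored as synergism and ≥2 as antagonism.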

[2] = tested on: Mycobacterium tuberculosis; assay: Inhibition of multidrug resistance efflux pump in Mycobacterium tuberculosis H37Rv assessed as amikacin MIC at 64 ug/ml after 7 days by two-dimensional broth microdilution checkerboard assay; details: 168 h
[3] = tested on: Mycobacterium tuberculosis; assay: Inhibition of multidrug resistance efflux pump in Mycobacterium tuberculosis H37Rv assessed as amikacin MIC at 16 ug/ml after 7 days by two-dimensional broth microdilution checkerboard assay; details: 168 h
[4] = tested on: Mycobacterium tuberculosis; assay: Inhibition of multidrug resistance efflux pump in Mycobacterium tuberculosis H37Rv assessed as amikacin MIC at 4 ug/ml after 7 days by two-dimensional broth microdilution checkerboard assay; details: 168 h
[5] = tested on: Mycobacterium tuberculosis; assay: Inhibition of multidrug resistance efflux pump in Mycobacterium tuberculosis H37Rv assessed as ethidium bromide MIC at 16 ug/ml after 7 days by two-dimensional broth microdilution checkerboard assay; details: 168 h
[6] = tested on: Mycobacterium tuberculosis; assay: Inhibition of multidrug resistance efflux pump in Mycobacterium tuberculosis H37Rv assessed as reduction in rifampin MIC at 128 ug/ml after 7 days by two-dimensional broth microdilution checkerboard assay
[7] = tested on: Mycobacterium tuberculosis; assay: Inhibition of multidrug resistance efflux pump in Mycobacterium tuberculosis H37Rv assessed as reduction in rifampin MIC at 32 ug/ml after 7 days by two-dimensional broth microdilution checkerboard assay; in short: as §1
[8] = tested on: Mycobacterium tuberculosis; assay: Inhibition of multidrug resistance efflux pump in Mycobacterium tuberculosis H37Rv assessed as reduction in rifampin MIC at 16 ug/ml after 7 days by two-dimensional broth microdilution checkerboard assay; in short: as §1
[9] = tested on: Mycobacterium tuberculosis; assay: Inhibition of multidrug resistance efflux pump in Mycobacterium tuberculosis H37Rv assessed as reduction in rifampin MIC at 8 ug/ml after 7 days by two-dimensional broth microdilution checkerboard assay; in short: as §1
[10] = tested on: Mycobacterium tuberculosis; assay: Inhibition of multidrug resistance efflux pump in Mycobacterium tuberculosis H37Rv assessed as isoniazid MIC at 8 ug/ml after 7 days by two-dimensional broth microdilution checkerboard assay; details: 168 h
[11] = tested on: Mycobacterium tuberculosis; assay: Inhibition of multidrug resistance efflux pump in Mycobacterium tuberculosis H37Rv assessed as rifampin MIC at 64 ug/ml after 7 days by two-dimensional broth microdilution checkerboard assay; details: 168 h
[12] = tested on: Mycobacterium tuberculosis; assay: Inhibition of multidrug resistance efflux pump in Mycobacterium tuberculosis H37Rv assessed as amikacin MIC at 1 ug/ml after 7 days by two-dimensional broth microdilution checkerboard assay; details: 168 h; in short: as §1
[13] = tested on: Mycobacterium tuberculosis; assay: Inhibition of multidrug resistance efflux pump in Mycobacterium tuberculosis H37Rv assessed as reduction in amikacin MIC at 64 ug/ml after 7 days by two-dimensional broth microdilution checkerboard assay; in short: as §1
[14] = tested on: Mycobacterium tuberculosis; assay: Inhibition of multidrug resistance efflux pump in Mycobacterium tuberculosis H37Rv assessed as reduction in amikacin MIC at 32 ug/ml after 7 days by two-dimensional broth microdilution checkerboard assay; in short: as §1
[15] = tested on: Mycobacterium tuberculosis; assay: Inhibition of multidrug resistance efflux pump in Mycobacterium tuberculosis H37Rv assessed as reduction in ofloxacin MIC at 64 ug/ml after 7 days by two-dimensional broth microdilution checkerboard assay; in short: as §1
[16] = tested on: Mycobacterium tuberculosis; assay: Inhibition of multidrug resistance efflux pump in Mycobacterium tuberculosis H37Rv assessed as reduction in ethidium bromide MIC at 64 ug/ml after 7 days by two-dimensional broth microdilution checkerboard assay
[17] = tested on: Mycobacterium tuberculosis; assay: Inhibition of multidrug resistance efflux pump in Mycobacterium tuberculosis H37Rv assessed as isoniazid MIC at 2 ug/ml after 7 days by two-dimensional broth microdilution checkerboard assay; details: 168 h
[18] = tested on: Mycobacterium tuberculosis; assay: Inhibition of multidrug resistance efflux pump in Mycobacterium tuberculosis H37Rv assessed as rifampin MIC at 2 ug/ml after 7 days by two-dimensional broth microdilution checkerboard assay; details: 168 h
[19] = tested on: Mycobacterium tuberculosis; assay: Inhibition of multidrug resistance efflux pump in Mycobacterium tuberculosis H37Rv assessed as reduction in isoniazid MIC at 256 ug/ml after 7 days by two-dimensional broth microdilution checkerboard assay; in short: as §1
[20] = tested on: Mycobacterium tuberculosis; assay: Inhibition of multidrug resistance efflux pump in Mycobacterium tuberculosis H37Rv assessed as reduction in amikacin MIC at 256 ug/ml after 7 days by two-dimensional broth microdilution checkerboard assay; in short: as §1
[21] = tested on: Mycobacterium tuberculosis; assay: Inhibition of multidrug resistance efflux pump in Mycobacterium tuberculosis H37Rv assessed as reduction in ofloxacin MIC at 256 ug/ml after 7 days by two-dimensional broth microdilution checkerboard assay; in short: as §1
[22] = tested on: Mycobacterium tuberculosis; assay: Inhibition of multidrug resistance efflux pump in Mycobacterium tuberculosis H37Rv assessed as reduction in ethidium bromide MIC at 256 ug/ml after 7 days by two-dimensional broth microdilution checkerboard assay; in short: as §1
[23] = tested on: Mycobacterium tuberculosis; assay: Inhibition of multidrug resistance efflux pump in Mycobacterium tuberculosis H37Rv assessed as rifampin MIC at 1.88 ug/ml after 7 days by two-dimensional broth microdilution checkerboard assay; details: 168 h
In short: (§2)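 M. tuberculosis H37Rv ATCC27294. MICs of INH, RIF, AMK, OFX and EtBr were determined alone and with sub-inhibitory concentrations of test compound by two-dimensional broth microdilution checkerboard. Where a compound's MIC was not determinable, the highest concentration still allowing growth was taken as ½ MIC. FIC = MIC in combination / MIC alone. FIC ≤0.25 was scored as synergism and ≥2 as antagonism.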

[24] = tested on: Mycobacterium tuberculosis; assay: Inhibition of multidrug resistance efflux pump in Mycobacterium tuberculosis H37Rv assessed as rifampin MIC at 0.47 ug/ml after 7 days by two-dimensional broth microdilution checkerboard assay; details: 168 h; in short: as §2
[25] = tested on: Mycobacterium tuberculosis; assay: Inhibition of multidrug resistance efflux pump in Mycobacterium tuberculosis H37Rv assessed as amikacin MIC at 0.12 ug/ml after 7 days by two-dimensional broth microdilution checkerboard assay; details: 168 h; in short: as §2
[26] = tested on: Mycobacterium tuberculosis; assay: Inhibition of multidrug resistance efflux pump in Mycobacterium tuberculosis H37Rv assessed as ofloxacin MIC at 1.88 ug/ml after 7 days by two-dimensional broth microdilution checkerboard assay; details: 168 h; in short: as §2
[27] = tested on: Mycobacterium tuberculosis; assay: Inhibition of multidrug resistance efflux pump in Mycobacterium tuberculosis H37Rv assessed as ethidium bromide MIC at 0.23 ug/ml after 7 days by two-dimensional broth microdilution checkerboard assay; details: 168 h; in short: as §2
[28] = tested on: Mycobacterium tuberculosis; assay: Inhibition of multidrug resistance efflux pump in Mycobacterium tuberculosis H37Rv assessed as reduction in isoniazid MIC at 7.5 ug/ml after 7 days by two-dimensional broth microdilution checkerboard assay; in short: as §1
[29] = tested on: Mycobacterium tuberculosis; assay: Inhibition of multidrug resistance efflux pump in Mycobacterium tuberculosis H37Rv assessed as isoniazid MIC at 1.88 ug/ml after 7 days by two-dimensional broth microdilution checkerboard assay; details: 168 h; in short: as §2
[30] = tested on: Mycobacterium tuberculosis; assay: Inhibition of multidrug resistance efflux pump in Mycobacterium tuberculosis H37Rv assessed as isoniazid MIC at 0.23 ug/ml after 7 days by two-dimensional broth microdilution checkerboard assay; details: 168 h; in short: as §2
[31] = tested on: Mycobacterium tuberculosis; assay: Inhibition of multidrug resistance efflux pump in Mycobacterium tuberculosis H37Rv assessed as rifampin MIC at 3.75 ug/ml after 7 days by two-dimensional broth microdilution checkerboard assay; details: 168 h; in short: as §2

For `COc1ccc(N(CCC2CCCCN2C)C(C)C)cc1OC` (racemic), the MIC [1] was 2 µg/mL, the MIC [2] was 2 µg/mL and the MIC [3] was 2 µg/mL. The MIC [4] was 2 µg/mL, the MIC [5] was 12.5 µg/mL and the “fold change (FC)” value [6] was 4. For the same compound, the “fold change (FC)” value [7] was 4, the “fold change (FC)” value [8] was 4 and the “fold change (FC)” value [9] was 4. For the same compound, the MIC [10] was 0.1 µg/mL and the MIC [11] was 0.25 µg/mL.

`CN1CCCCC1CCn1c2ccccc2c2ccccc21` (racemic) was tested, and the MIC [2] was < 0.0156 µg/mL, the MIC [3] was 1 µg/mL and the MIC [4] was 1 µg/mL. The MIC [12] was 1 µg/mL, the MIC [5] was 6.25 µg/mL and the “fold change (FC)” value [7] was 16. The “fold change (FC)” value [13] was >128, the “fold change (FC)” value [14] was 4 and the “fold change (FC)” value [15] was >128. For the same compound, the “fold change (FC)” value [16] was >64, the MIC [10] was 0.1 µg/mL and the MIC [17] was 0.1 µg/mL. For the same compound, the MIC [11] was < 0.0156 µg/mL and the MIC [18] was 1 µg/mL.

`CN1CCCCC1CCn1ccc2ccc(Br)cc21` (racemic) was tested, and the MIC [1] was < 0.0156 µg/mL, the MIC [2] was > 0.0156 µg/mL and the MIC [3] was 1 µg/mL. The MIC [4] was 1 µg/mL, the MIC [5] was 12.5 µg/mL and the “fold change (FC)” value [19] was >128. The “fold change (FC)” value [6] was >164, the “fold change (FC)” value [7] was 32 and the “fold change (FC)” value [8] was 16. For the same compound, the “fold change (FC)” value [9] was 4, the “fold change (FC)” value [13] was >128 and the “fold change (FC)” value [20] was >128. For the same compound, the “fold change (FC)” value [15] was >128, the “fold change (FC)” value [21] was >128 and the “fold change (FC)” value [16] was 8. For the same compound, the “fold change (FC)” value [22] was >164, the MIC [10] was 0.1 µg/mL and the MIC [11] was < 0.0156 µg/mL.

In the case of `CN1CCCCC1CCn1cnc2ccccc21` (racemic), the MIC [1] is reported as < 0.0156 µg/mL, the MIC [2] is reported as 1 µg/mL and the MIC [3] is reported as 1 µg/mL. The MIC [4] was 1 µg/mL, the MIC [5] was 12.5 µg/mL and the “fold change (FC)” value [19] was >128. For the same compound, the “fold change (FC)” value [20] was >128, the “fold change (FC)” value [21] was >128 and the “fold change (FC)” value [22] was >64. The MIC [10] was 0.1 µg/mL and the MIC [11] was 0.5 µg/mL.

`CSc1ccc2c(c1)N(CCC1CCCCN1C)c1ccccc1S2` (stereo not drawn) [THIORIDAZINE] gave an MIC [23] of 1 µg/mL, an MIC [24] of 1 µg/mL and an MIC [25] of 1 µg/mL. The MIC [26] was 1 µg/mL, the MIC [27] was 6.25 µg/mL and the “fold change (FC)” value [28] was >128. It also gave an MIC [29] of 0.1 µg/mL, an MIC [30] of 0.1 µg/mL and an MIC [31] of 1 µg/mL.
